# Yeast life ext: yeast lifespan extension; 130,000 tested, 0.68% active; inhibition of the nicotinamide effect, % at 10 µM; S. cerevisiae growth with nicotinamide, OD615; deaD strain in restrictive glucose medium; AID 775;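 active means inhibition above a set limit, placed 3 SD over the median of all compounds, cut at about 26% in these data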;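 further: 0% = nicotinamide-treated wells and 100% = cells grown without nicotinamide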
#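 assay system = DeaD-strain S. cerevisiae | buffer or medium = restrictive glucose medium | reagent = 1.5 mM nicotinamide | compound = 10 µM single point, 0.25% DMSO | incubation = 48 h compound exposure at 30 °C, humidified | signal = OD615 measurement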
# Yeast growth inh: reduces growth of yeast BB579 in restrictive medium | 140,000 tested, 0.51% active | S. cerevisiae BB579 growth, OD615, 48 h | inhibition, % at 10 µM;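 active means inhibition above a set limit, 3 SD over the mean compound inhibition, cut at about 44% in these data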
#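 Assay system – yeast BB579 (DeaD) · Dosing – single compound dose of 10 µM, 0.25% DMSO final · Detection – OD615 turbidity measurement · Buffer or medium – CSMM-D restrictive synthetic medium containing dextrose (glucose) · Benchmarks – positive control amphotericin B 10 µg/mL · Incubation – 48 h exposure, 30 °C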
# INS promoter inh: TRM-6 insulin promoter activity inhibition; TRM-6 cells, insulin promoter-eGFP reporter, imaging; reporter expression induced with tamoxifen; inhibition, % at 2 µM; 130,000 tested, 0.9% active;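 active means inhibition above the mean plus 3 SD, with well images judged a real hit on visual review, cut at about 60% in these data, passing the limit was not always enough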
# Mdm2 ligase inh: Mdm2 E3 ligase (human) inhibition | cell-based MDM2 ubiquitination luciferase reporter, 2 h; 0 = plate control, 100 = twice control, blank-subtracted | signal enhancement, % at 5 µM | 210,000 tested, 0.11% active | Q00987;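 active means signal enhancement of 30% or more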;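 further: luminescence tracks abundance of the self-degrading MDM2-luciferase fusion protein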
# Target sequence (Q00987 whole entry, looked up, the tested form may be a part): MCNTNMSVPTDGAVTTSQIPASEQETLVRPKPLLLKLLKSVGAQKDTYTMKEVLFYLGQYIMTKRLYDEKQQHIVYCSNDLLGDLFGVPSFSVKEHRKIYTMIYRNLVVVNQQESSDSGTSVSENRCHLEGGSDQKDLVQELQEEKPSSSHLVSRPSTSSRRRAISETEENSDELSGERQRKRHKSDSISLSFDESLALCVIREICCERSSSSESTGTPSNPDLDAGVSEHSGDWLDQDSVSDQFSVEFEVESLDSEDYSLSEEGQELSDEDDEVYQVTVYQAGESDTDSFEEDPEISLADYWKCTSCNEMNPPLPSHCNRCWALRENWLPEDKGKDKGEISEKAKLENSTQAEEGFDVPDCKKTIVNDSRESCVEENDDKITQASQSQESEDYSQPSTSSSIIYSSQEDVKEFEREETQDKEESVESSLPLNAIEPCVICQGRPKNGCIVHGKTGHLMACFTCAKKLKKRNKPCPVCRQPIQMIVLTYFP
#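 Test system: stable mammalian line carrying autodegrading MDM2–luciferase fusion reporter; quantity: 2000 cells in each well; times: 4 h cell settling then 2 h compound exposure, 37 °C; detection: luminescence with SteadyLite reagent, 15 min at room temperature; evaluation: percent signal gain over controls, blank-subtracted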
# Measles CPE: protection of cells from measles virus | Measles virus-infected cells, CPE protection, absorbance | 140,000 tested, 1.5% active | protection (pct of control), % at 4 µM; in the data active means protection mostly above about 24%, no sharp cut-off; inactive means mostly below about 26%
# RAM inhibit: yeast RAM network inhibition. S. cerevisiae dse1pr::URA3 reporter, 5-FOA growth OD615, 2 d; analog-sensitive cbk1-as2 kinase mutant strain. inhibition, % at 50 µM. 190,000 tested, 1.8% active. AID 868;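 active means inhibition above a set limit, 3 SD over mean compound inhibition, cut at about 8.4% in these data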;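 further: 0% = DMSO-only wells with no growth and 100% = 10 µM 1-NA-PP1 full growth; inhibition rescues growth on 5-FOA so higher OD means more RAM inhibition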
# RAM efflux-def: RAM network inhibitors in efflux-deficient yeast; shares compounds with RAM inhibit; S. cerevisiae efflux-deficient reporter strain, 5-FOA growth OD615, 2 days; max inhibition, %; 1,200 tested, under 10 active; AID 1305; call rule not given here;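 further: plate controls were vehicle for no effect and reference inhibitor for full effect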
# Numbers without * were called inactive; . = not tested or not shown. Shown are actives, neighbours in structure and some others; about 4% of the full set was active somewhere.
SMILES,Yeast life ext,Yeast growth inh,INS promoter inh,Mdm2 ligase inh,Measles CPE,RAM inhibit,RAM efflux-def
CCOC(=O)c1cc(C#N)c(Oc2ccccc2)nc1-c1ccccc1,-1.9,-5.7,6.2,-2.8,2.8,12.2*,5.8
COc1ccc(OC)c(NC(=O)CSc2ncnc3c2cnn3-c2ccccc2Cl)c1,.,-49.7,-209.5,-37.7,4.8,2.5,.
COc1cccc(CN(Cc2ccccc2F)S(=O)(=O)c2ccc(S(=O)(=O)NCc3ccccc3)cc2)c1,12.0,-40.3,.,-5.1,7.0,17.9*,4.5
Cc1cc(C(=O)CCl)c(C)n1CCc1ccc(Cl)cc1,.,.,.,.,.,12.7*,5.2
S=c1[nH]nc(-c2cc(-c3ccccc3)n[nH]2)n1/N=C/C(Br)=C/c1ccccc1,.,.,.,-5.3,.,.,.
COc1ccc(-c2c/c(=N\c3nc(-c4ccccc4)c(C)s3)c3ccccc3o2)cc1O,-3.9,-33.2,-12.5,-25.0,2.8,11.4*,2.1
CN(CCC#N)C(=O)COC(=O)c1ccc(Cl)c(S(=O)(=O)N(C)c2ccccc2)c1,.,.,.,-17.4,.,-0.3,.
C=CCN(CC=C)CCOc1ccc2ccccc2c1,.,.,17.6,-3.9,.,2.4,.
Cc1nnc(SCC(=O)NCc2ccccc2Cl)[nH]c1=O,.,.,.,-3.9,.,2.3,.
C=CCN1C(=O)C(Cc2ccc(C)cc2)S/C1=N/N=C/c1ccco1 (stereo not drawn),3.8,-39.7,16.7,2.3,4.5,14.1*,1.6
O=[N+]([O-])c1ccc(-c2nnc(-c3ccccc3)c(NCCCO)n2)cc1,-4.1,-41.3,-29.4,-6.8,21.1,12.7*,2.2
CN1CCN(C(=O)Nc2cccc(-c3ccccc3)c2)CC1,.,.,.,-4.1,.,.,.
Cc1cc2oc(C(=O)Nc3ccc(S(=O)(=O)N4CCCC(C)C4)cc3)cc(=O)c2cc1Cl (stereo not drawn),-3.1,-42.0,10.3,1.9,7.1,2.5,.
C(=N\N(c1ccccc1)c1ccccc1)/c1ccc2c(c1)OCO2,-16.3,-40.9,13.6,5.2,22.9,14.1*,7.0
O=C1Nc2ncccc2OC1CCO (stereo not drawn),-5.4,-17.5,29.2,9.7,0.8,0.1,.
O=c1cc(-c2ccccc2)[nH][nH]1,.,-29.7,38.9,0.9,5.5,1.2,.
CC(C)N(Cc1nc(-c2ccc(Cl)cc2)no1)C(=O)/C=C/c1ccccc1,-1.9,-60.4,.,0.0,32.7,11.7*,2.2
Cc1ccc(C)c(-n2cc[nH]c2=S)c1,4.5,-25.9,.,-15.8,5.6,2.8,.
CCOC(=O)N1CCC(N2C(=O)c3ccccc3C2Nc2ccccc2)CC1 (stereo not drawn),-7.8,2.9,.,-17.1,4.3,1.5,.
CCOc1ccc2nc(SCC(=O)c3ccccc3)sc2c1,-8.7,-77.8,2.8,-0.6,10.4,15.6*,2.1
Cc1ccc(S(=O)(=O)NCc2ccc3c(c2)cc(C)n3C)cc1,-5.5,-6.1,.,-18.8,5.0,12.4*,2.6
CCCOC(=O)C1=C(C)NC2=C(C(=O)C(C(=O)OC)C(C)C2)C1c1ccc(N(CC)CC)cc1 (stereo not drawn),-0.7,-24.6,36.8,-3.6,2.7,1.1,.
COC(=O)CCSCC(=O)N1N=C(c2ccc(Br)cc2)CC1c1cccc(OC)c1OC (stereo not drawn),.,.,-386.7,8.8,.,13.1*,1.5
O=S(=O)(NCCSCc1ccc(Cl)cc1Cl)c1ccc2c(c1)OCCO2,0.9,-43.4,-33.3,-7.4,3.1,11.7*,2.6
COc1ccc(-c2ccc(-c3noc(C(C)C)n3)c(OC)n2)cc1,-11.5,-67.7,.,-13.6,4.5,15.0*,3.5
SMILES,Yeast life ext,Yeast growth inh,INS promoter inh,Mdm2 ligase inh,Measles CPE,RAM inhibit,RAM efflux-def
CCC/C=C(\CCC)C(NS(=O)(=O)c1cccc2cccnc12)c1ccc(C(=O)OC)cc1 (stereo not drawn),7.3,-19.7,-40.0,.,5.0,12.6*,4.1
O=C(CSc1nc2ccccc2s1)CSc1nc2ccccc2s1,-10.8,-42.9,-94.3,-6.2,3.7,14.1*,4.1
CC(=O)Nc1ccc(C(=O)OC2CCCCC2=O)cc1 (stereo not drawn),-8.0,-67.5,10.1,-9.6,26.8,1.6,.
O=C(CSc1ccc(Cl)cc1)N1CCN(c2ccc([N+](=O)[O-])cc2Cl)CC1,-1.9,-21.3,-53.9,-7.3,3.5,14.2*,5.3
COc1ccc(-c2nc3ccccc3c(=O)n2CCOc2ccc(C)cc2C)cc1,6.6,-25.9,.,-6.2,5.7,14.8*,6.2
Cc1cccc(NC(=O)CN(c2ccc(F)cc2)S(C)(=O)=O)c1,.,.,.,-10.9,.,-0.5,.
COCCn1c(SCC(=O)Nc2nnc(C)s2)nnc1-c1ccco1,.,.,-46.7,-5.3,.,2.6,.
COc1ccc2c(C)cc(SCC(=O)c3ccc4c(c3)OCO4)nc2c1,-11.8,-15.4,-37.1,-12.6,24.7,12.1*,5.4
COc1ccccc1OCC(=O)Nc1ccc(CSc2ccccc2)cc1C,-0.5,-28.9,-4.2,11.9,1.8,17.8*,3.1
O=C(COC(=O)CNS(=O)(=O)c1ccc2ccccc2c1)Nc1ccccc1Sc1ccccc1,-0.4,-30.6,10.0,-11.6,14.4,22.6*,4.0
CNC(=O)NC(=O)CSc1ccc(NC(C)=O)cc1,-3.4,-18.4,.,15.1,8.2,-0.2,.
CCN(CC)S(=O)(=O)c1ccc(NC(=O)COC(=O)c2ccc(Br)o2)cc1,10.1,-50.4,50.0,-3.9,3.1,47.1*,2.1
CC(=O)Nc1ccc(OS(=O)(=O)c2c(C)cc(C)cc2C)cc1,.,.,14.3,-6.6,.,2.3,.
CN(c1cccc(NC(=O)CN(c2ccc(F)cc2)S(C)(=O)=O)c1)S(C)(=O)=O,.,.,.,-20.9,.,12.9*,3.2
CCCn1c(=O)c(C#N)cn(C2CC2)c1=O,.,.,.,-6.0,.,.,.
COc1ccc(S(=O)(=O)N2c3ccccc3OCC2c2ccccc2)cc1 (stereo not drawn),-15.1,-19.6,.,-11.9,22.8,6.2,.
COc1ccc(OC)c2c1sc(=NC(=O)c1cccc(N3C(=O)CCC3=O)c1)n2C,-4.2,-11.5,.,-11.8,23.4,2.5,.
NS(=O)(=O)c1ccc(CCNC(=S)Nc2ccccc2)cc1,2.7,-5.5,6.2,-10.5,.,0.6,.
CC(C)c1ccccc1NC(=O)COC(=O)CCN1C(=O)/C(=C\C=C\c2ccccc2)SC1=S,6.9,-38.8,26.7,1.0,9.0,2.2,.
CCn1c(=NC(=O)c2cccc(N3C(=O)CCC3=O)c2)sc2c(OC)ccc(OC)c21,.,.,.,-11.0,.,11.5*,2.6

# High-throughput results as filed in PubChem BioAssay.
